# Activity calls are given as the source filed them.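 The calls were made as follows, unless noted: active = viability loss from added drug above about 55%, and viability with drug at most 40%, in both replicates (limit read from the data, passing the limit was not always enough); inconclusive = both conditions met in only one replicate; inactive = neither replicate meets both conditions.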
# Tests used:
# [1] = Her2 expression decrease, cell viability multiplex – SKBR3 breast tumor cells, AlphaScreen, ATP viability, primary screen (AID 461;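 active = Her2 level under about 52% in both replicate screens, with viability over 70% of control, limit read from the data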;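 as to Her2 level: lower value means less Her2 protein in the cells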;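 as to viability: percent of carrier control wells set as 100% viability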); settings: SKBR3 Her2 protein level, 18-24 h, measured here: SKBR3 viability, ATP luminescence, at 10 µM
# [2] = molecular target: Receptor tyrosine-protein kinase erbB-2 (Homo sapiens) (UniProt P04626); assay: as above; settings: 18-24 h, at 10 µM, stronger effect = lower value
# Receptor tyrosine-protein kinase erbB-2 (Homo sapiens), sequence (P04626 whole entry, looked up): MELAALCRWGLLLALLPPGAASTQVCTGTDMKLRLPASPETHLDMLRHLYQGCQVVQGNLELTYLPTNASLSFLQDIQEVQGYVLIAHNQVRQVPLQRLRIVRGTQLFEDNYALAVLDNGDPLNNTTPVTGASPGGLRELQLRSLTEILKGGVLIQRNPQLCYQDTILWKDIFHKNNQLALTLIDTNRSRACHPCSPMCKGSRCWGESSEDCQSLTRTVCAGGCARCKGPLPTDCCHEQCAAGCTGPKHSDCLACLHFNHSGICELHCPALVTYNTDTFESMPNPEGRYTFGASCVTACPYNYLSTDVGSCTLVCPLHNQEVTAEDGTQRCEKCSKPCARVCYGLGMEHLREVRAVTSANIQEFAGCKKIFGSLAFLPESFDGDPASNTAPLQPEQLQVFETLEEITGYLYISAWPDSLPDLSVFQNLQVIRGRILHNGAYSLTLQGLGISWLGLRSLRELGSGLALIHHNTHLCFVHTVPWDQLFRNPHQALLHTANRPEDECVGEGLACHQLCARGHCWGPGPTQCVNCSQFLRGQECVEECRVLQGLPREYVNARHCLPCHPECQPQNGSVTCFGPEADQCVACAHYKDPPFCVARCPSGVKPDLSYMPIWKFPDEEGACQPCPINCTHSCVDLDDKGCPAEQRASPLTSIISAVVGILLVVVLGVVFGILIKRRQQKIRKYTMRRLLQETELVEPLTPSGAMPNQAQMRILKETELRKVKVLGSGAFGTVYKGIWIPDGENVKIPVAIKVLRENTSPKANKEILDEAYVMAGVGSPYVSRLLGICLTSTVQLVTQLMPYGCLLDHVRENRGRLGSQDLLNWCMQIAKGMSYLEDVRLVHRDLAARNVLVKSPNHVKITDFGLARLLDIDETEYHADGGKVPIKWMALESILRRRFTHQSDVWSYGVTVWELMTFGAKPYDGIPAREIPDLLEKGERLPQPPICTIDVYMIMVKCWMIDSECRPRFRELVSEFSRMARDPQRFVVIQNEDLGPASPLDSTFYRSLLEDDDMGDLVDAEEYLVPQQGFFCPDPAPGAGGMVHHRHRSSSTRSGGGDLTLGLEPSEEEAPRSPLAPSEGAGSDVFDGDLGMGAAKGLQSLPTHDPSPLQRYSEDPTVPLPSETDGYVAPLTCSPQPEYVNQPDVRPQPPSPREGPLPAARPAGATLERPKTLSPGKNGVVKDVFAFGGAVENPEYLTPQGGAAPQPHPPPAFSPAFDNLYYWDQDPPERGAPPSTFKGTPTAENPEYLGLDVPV
# [3] = reduced viability of SK-BR-3 breast cancer cells – cell-based, 24 h, human, pilot screen (AID 572;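 active = viability at or below 10% of carrier control in both of two separate runs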;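 also: compound exposure lasted between 18 and 24 h rather than exactly 24 h; 100% = carrier-treated control wells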); settings: SK-BR-3 viability, CellTiter-Glo luminescence, at 10 µM, stronger effect = lower value
# [4] = HUVEC growth inhibition – cell-based, human, primary screen (AID 575;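 active = viability at or below 30% in both replicate assays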;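 also: 100% = median of untreated cell wells with 0.1% DMSO on each plate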); settings: HUVEC proliferation, CellTiter-Glo luminescence, 72 h; at 10 µM; stronger effect = lower value
# Method in brief: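 Test system: primary human umbilical vein endothelial cells; medium: endothelial basal medium with 2% FBS plus growth supplements; dosing: 10 µM compound only; times: 72 h treatment at 37 °C; signal: CTG luminescence; read-out: % viability relative to median vehicle-well signal on each plate; control set: vehicle and MePR control wells; plate: 384-well, collagen-coated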
# [5] = H69AR cell proliferation blockers – human, duplicate replicates, primary screen (AID 580;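 active = viability at or under a set limit in both replicates, limit being median viability minus 3 SD, cut at about 48% in these data, passing the limit was not always enough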;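 also: 100% = mean luminescence of untreated wells and 0% = no signal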); settings: H69AR lung tumor cells viability, ATP luminescence, 72 h; at 10 µM; stronger effect = lower value
# [6] = MRP1 drug-resistance reversers in H69AR cells – cell-based, doxorubicin co-treatment, pilot screen (AID 601); settings: CellTiter-Glo, 72 h, at 10 µM; for differential viability (reversal): stronger effect = higher value
# [7] = yeast transport mutant growth inhibition pilot in 384-well plates, post-Golgi transport modulator project (AID 636; in the data active = inhibition above about 31%); settings: absorbance 615 nm, about 18 h, stronger effect = higher value
# [8] = growth suppression of yeast trafficking mutant, preliminary HTS, modulators of trafficking downstream of Golgi apparatus project, 1536-format plate, OD 615 nm (AID 637; in the data active = inhibition above about 30%); settings: yeast transport mutant growth, absorbance 615 nm, 18 h; stronger effect = higher value
# [9] = H69AR cells + 2 uM doxorubicin, measured here: viability with 2 uM doxorubicin, stronger effect = lower value
# [10] = H69AR cells, compound alone cytotoxicity
Structure (SMILES),viability [1],Her2 level [2],viability [3],viability [4],viability [5],differential viability (reversal) ([6]; H69AR cells + 2 uM doxorubicin),"viability [6, 9]","viability [6, 10]",inhibition [7],inhibition [8]
Cc1cc(Cl)ccc1NC(=O)CSc1nnc(Cc2cccs2)n1Cc1ccco1,77.5%,95.5% (inactive),77.5% (inactive),68.3% (inactive),77.2% (inactive),-8.29% (inactive),85.5%,77.2%,-3.92% (inactive),1.97% (inactive)
Cc1cc(=O)[nH]c(S/C=C/c2ccccc2)n1,91.5%,95% (inactive),91.5% (inactive),77% (inactive),79.9% (inactive),0.47% (inactive),79.4%,79.9%,-3.12% (inactive),-2.86% (inactive)
Cn1c(=O)cc(SCC(=O)NCC2CCCO2)c2ccc(Cl)cc21 (stereo not given),88.5%,88% (inactive),88.5% (inactive),89% (inactive),85.1% (inactive),-4% (inactive),89.1%,85.1%,-0.26% (inactive),-3.71% (inactive)
CC1(C)Cc2noc(N)c2C(C)(C)N1OC(=O)c1cccs1,103%,95.5% (inactive),103% (inactive),99.1% (inactive),102% (inactive),8.28% (inactive),94.2%,102%,-4.08% (inactive),-5.08% (inactive)
CCn1nnnc1SCC(=O)N1CCOCC1,116%,91% (inactive),116% (inactive),101% (inactive),97.6% (inactive),11.3% (inactive),86.3%,97.6%,-4.53% (inactive),3.44% (inactive)
Cc1ccc(S(=O)(=O)N2CCN(C(=O)CN3CCOCC3)C2C(C)C)cc1 (stereo not given),99.5%,102% (inactive),99.5% (inactive),102% (inactive),104% (inactive),9.15% (inactive),94.5%,104%,-2.86% (inactive),-2.54% (inactive)
COc1cc(Cn2c(-c3nonc3N)nc3ccccc32)ccc1C,104%,71.5% (inactive),104% (inactive),38.9% (inactive),17.8% (active),-29.2% (inactive),47.1%,17.8%,-3.92% (inactive),1.59% (inactive)
COc1ccc(S(=O)(=O)NC2CCCCC2)c(C)c1C,104%,91% (inactive),104% (inactive),90% (inactive),96.3% (inactive),8.58% (inactive),87.7%,96.3%,-2.89% (inactive),-2.9% (inactive)

# Reference: PubChem BioAssay
